From PubChem BioAssay
Sampled rows, rich in hits. Any-hit rate of the full collection: about 3%.
TRPC4 act: activators of mouse TRPC4 channel, primary screen, Fluo4 calcium, HEK293 TRPC4beta/mu-opioid cells; Short transient receptor potential channel 4 (Mus musculus), Q9QUQ5; Fluo4 calcium fluorescence; hits give high values; B-score at 10 µM; 0.49% of 310,000 active;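 active = B-score above 5 SD of library B-scores, and initial fluorescence ratio not above library mean plus 5 SD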;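 also: positive B-score marks a calcium rise read as TRPC4 activation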
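Technique: kinetic Fluo4 calcium fluorescence; Test system: TRPC4beta and mu-opioid receptor HEK293 stable cells; Measure: B-scored integrated calcium fluorescence ratio; Benchmarks: low control buffer alone, high control maximal DAMGO; Schedule: 45 min room-temperature Fluo4 loading, 110 s read.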
Kir21 inh: inhibitors of mouse Kir2.1 inward-rectifier potassium channel | Inward rectifier potassium channel 2 (Mus musculus), P35561 | HEK293-Kir2.1, FluxOR thallium flux fluorescence; hits give low values | B-score at 10 µM | 0.85% of 310,000 active | AID 1672, 2009;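 active = fluorescence ratio B-score at or below minus 3 SD of library scores, with starting-brightness B-score within 2 SD, cut at about -4.2 in these data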;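 also: channel flux triggered by added potassium and thallium sulfate stimulus; B-score of peak minus minimum fluorescence over baseline after thallium stimulus; more negative B-score means stronger Kir2.1 block with less thallium influx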
TRPC6 activator: mouse TRPC6 channel activators, primary screen, cell-based, HEK293, membrane potential dye; Short transient receptor potential channel 6 (Mus musculus), Q61143; AID 2550, 2010; HEK293-TRPC6 membrane potential dye fluorescence; hits give high values; B-score at 10 µM; 0.13% of 310,000 active;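 active = B-score of the integrated fluorescence ratio above library mean plus 3 SD, and starting fluorescence ratio within library mean plus 5 SD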;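 also: higher score means more depolarization so channel activation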
TRPC4 block: inhibitors of mouse TRPC4 channel, primary screen, Fluo4 calcium, HEK293 TRPC4beta/mu-opioid cells | Short transient receptor potential channel 4 (Mus musculus), Q9QUQ5 | DAMGO-evoked Fluo4 calcium flux; hits give low values | B-score at 10 µM | 0.39% of 300,000 active | AID 2247, 2010;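 active = B-score over 3 SD under the library average, no early fluorescence shift, positive overall ratio signal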
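test system = HEK293 cells with stable TRPC4beta plus mu-opioid receptor expression | detection = Fluo4 Ca2+ flux fluorescence | read-out = integrated fluorescence ratio relative to baseline, converted to per-well B score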
TRPC6 inh: mouse TRPC6 channel inhibitors, primary screen, cell-based, HEK293, membrane potential dye; ACh-evoked depolarization; hits give low values; B-score at 10 µM; 1.1% of 310,000 active;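 active = B-score under library mean minus 3 SD, initial fluorescence not abnormally high, positive integrated signal ratio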;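 also: B-score derived from integrated fluorescence ratio over the kinetic read; more negative B-score means stronger inhibition of depolarization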
TRPC4 PAM: positive allosteric modulators of TRPC4, primary screen, cell-based, mouse TRPC4beta, HEK293 mu-opioid, Fluo-4 calcium; Short transient receptor potential channel 4 (Mus musculus), Q9QUQ5; DAMGO EC20, Fluo-4 Ca2+ flux; hits give high values; B-score at 10 µM; 0.42% of 310,000 active; AID 2227, 2009;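 active = B-score of calcium response area above 5 SD of library B-scores, with initial fluorescence ratio within 5 SD of library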;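 also: B-score of integrated fluorescence ratio over time as area under calcium response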
* = called active by the depositor; i = inactive.

SMILES	TRPC4 act	Kir21 inh	TRPC6 activator	TRPC4 block	TRPC6 inh	TRPC4 PAM
Cc1ccc(/C=C/C(=O)NC2CCCCCCC2)o1	i	-2.59	i	i	i	27*
Cc1ccc2cccc(OCC(=O)Nc3ccc4c(c3)OCO4)c2n1	i	-0.67	i	i	i	i
CN(C(=O)CCn1c(=S)oc2ccccc21)c1ccc(F)cc1	i	-5.59*	i	i	i	i
CCOc1ccc(C(=O)OC2CCCN(C)C2)cc1 (stereo unspecified)	i	0.86	i	i	i	i
CCOC(=O)c1c(NC(NC(C)=O)C(Cl)(Cl)Cl)sc2c1CCCC2 (stereo unspecified)	i	-0.03	i	i	i	21*
COc1ccc(/C=C/C(=O)c2ccc(C)c([N+](=O)[O-])c2)cc1O	i	-1.31	i	i	i	i
Cc1cc(C)[n+](-c2ccc(Oc3ccccc3)c(S(=O)(=O)[O-])c2)[nH]1	i	0.19	i	i	i	i
Cn1c(SCCOc2ccccc2F)nc2ccccc2c1=O	i	1.25	i	i	i	16*
CCCOC1CCCN(Cc2nc(-c3ccc(C(=O)OC)cc3)no2)C1 (stereo unspecified)	i	-0.5	i	i	i	i
OC1(c2ccc(Cl)c(Cl)c2)C[n+]2ccccc2N1Cc1ccccc1 (stereo unspecified)	i	-1.24	i	i	i	i
Cc1ccccc1OCC(=O)Nc1ccc2[nH]ncc2c1	i	-0.03	i	i	i	i
C=CCn1c(Oc2ccc(C=O)cc2OCC)nc2c1c(=O)n(C)c(=O)n2C	i	0.23	i	i	i	i
O=C(NNC(=S)NC(=O)c1cccc([N+](=O)[O-])c1)c1ccc(Br)cc1	79*	0.39	i	i	i	i
C=CCOc1ccc(CN(C)CC(O)COc2cccc3ccccc23)cc1 (stereo unspecified)	i	-4.64*	i	i	i	i
CCOCCCNC(=S)N1CCCN(c2nc3cc(C)c(C)cc3cc2C#N)CC1	i	-0.15	i	i	i	i
CCOC(=O)C1=C(C)NC(=O)CC1c1cc2c(cc1[N+](=O)[O-])OCO2 (stereo unspecified)	i	-0.28	i	-7*	i	i
O=C(NC1CCN(Cc2ccccc2)CC1)c1ccccc1OCc1ccccc1Cl	i	-6.68*	i	i	i	i
O=C(CN(c1cc(Cl)ccc1Cl)S(=O)(=O)c1ccccc1)N1CCOCC1	i	-0.99	i	i	i	i
CCOc1ccc(OCc2ccc(C(=O)N3CCCCC3)o2)cc1	i	-0.13	i	i	i	10*
c1ccc(C2=NNC(c3ccccn3)=NN2)nc1	i	-1.12	i	i	i	i
CCN1CCN(c2ccc(S(=O)(=O)N3CCCCC3)cc2NC(=O)COc2ccccc2)CC1	125*	0.43	i	i	i	i
CCC(=O)N1CCCc2cc(S(=O)(=O)N3CCN(C4CCCCC4)CC3)ccc21	i	-1.1	i	i	i	i
COc1ccc(Cl)cc1C(=O)NCC(c1ccco1)N(C)C (stereo unspecified)	i	-0.66	i	i	i	i
CC(=O)Nc1ccc(S(=O)(=O)N2CCCc3ccccc32)cc1	i	-0.83	i	i	i	i
COc1ccc(CNC(=O)c2csc(Cc3ccc(Cl)cc3)n2)cc1	i	-9.03*	i	i	i	i
SMILES	TRPC4 act	Kir21 inh	TRPC6 activator	TRPC4 block	TRPC6 inh	TRPC4 PAM
O=C(/C=C/c1ccco1)Oc1cc(Br)cc(/C=N/NC(=O)c2ccccc2O)c1	i	-0.61	i	i	i	12*
CSCC[C@H](NC(=O)N1CCn2c1nc1ccccc12)C(=O)NCc1ccc(F)cc1	i	-0.11	i	i	i	20*
Cc1ccc(S(=O)(=O)Nc2cccnc2Oc2ccc(Cl)cc2)cc1	i	-5.01*	i	i	i	i
CCOc1cc(CNC2CCCC2)cc(Cl)c1OCc1ccc(F)cc1	i	-11.1*	i	i	i	i
CCn1c2ccccc2c2cc(NC(=O)CNCc3ccccc3OC)ccc21	i	0.07	i	i	i	i
COC(=O)c1c(NC(=O)CC2SC(N)=NC2=O)sc2c1CCC(C(C)(C)C)C2 (stereo unspecified)	i	-0.42	i	i	i	i
CC1CCCCN1CCCNc1ccc(C(CC(N)=O)NC(=O)Cc2cccc3ccccc23)cc1[N+](=O)[O-] (stereo unspecified)	i	-0.02	i	i	i	i
Cc1ccccc1C1C(C#N)=C(N)N(N(C)C)C2=C1C(=O)CC(C)(C)C2 (stereo unspecified)	i	1.78	i	i	i	i
O=[N+]([O-])c1ccc(Nc2nc(N/N=C\c3ccc4c(c3)OCO4)nc(N3CCCCC3)n2)cc1	i	-1.2	i	i	i	i
Cc1cccn2c(CNCCc3ccccn3)c(C(=O)N3CCOCC3)nc12	171*	0.72	i	i	i	i
c1csc(CNc2nc(-c3cccs3)nc3ccccc23)c1	i	-2.1	i	-6*	i	i
O=C(O)CCCCCn1c(O)c(C=C2N=c3ccccc3=N2)sc1=S	i	0.39	i	i	i	i
Cc1ccc(C(=O)Nc2cccc(NC(=O)CN3CCCCC3)c2)cc1	i	-0.02	i	i	i	i
CCOc1cc(/C=N/NC(=O)C(O)(c2ccccc2)c2ccccc2)ccc1OC(=O)c1ccco1	i	-0.43	i	i	i	i
c1ccc(Nc2ncnc3sc4c(c23)CCC4)cc1	216*	0.92	i	i	i	i
COc1ccccc1NS(=O)(=O)c1cc(Cl)ccc1OC	i	-4.84*	i	i	i	i
Cc1[nH]c2ccccc2c1C(=O)CN1C(=O)NC(C)(c2ccc(Cl)cc2Cl)C1=O (stereo unspecified)	i	1.4	i	i	i	20*
c1csc(-c2nc(NCC3CCCO3)c3ccccc3n2)c1 (stereo unspecified)	i	-0.92	i	-8*	i	i
